This is a sample that favours compounds with a hit; in the whole collection about 2.8% have one here.
Jurkat viability: cytotoxic compounds reducing Jurkat cell viability. 56,000 compounds, 1.2% hits. AID 463. inhibition, % at 4 µM. Jurkat E6.1 viability, ATP luminescence, 48 h;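 active = inhibition above the mean inhibition of all tested compounds plus 3 SD, cut at about 28% in these data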
SF1 activator: activates the human nuclear receptor SF-1; Q13285; CHO-K1 Gal4-SF-1 LBD luciferase reporter; % increase over DMSO SF-1-specific signal; activation, % at 10 µM; 65,000 compounds, 1.9% hits; AID 522;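 active = activation above the mean activation of all tested compounds plus 3 SD, cut at about 50% in these data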
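Test system: CHO-K1 cells with Gal4–hSF-1 LBD chimera plus Gal4-driven luciferase; Input: 4,000 cells/well; Compound: 10 µM only; Times: 20 h compound treatment, 37 °C; Measured by: steady-glow luciferase luminescence, read after 15 min reagent incubation; Measure: percent activation versus DMSO; Control set: DMSO and mock-transfected background; Replicates: one test per compound.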
HEK293 NFkB inh: inhibitors of the PMA/ionomycin-induced NF-kB reporter in HEK293 cells. HEK-293 NF-kB luciferase reporter, luminescence. inhibition, % at 3 µM. 62,000 compounds, 0.21% hits;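 active = inhibition above the mean of all tested compounds plus 3 SD, cut at about 40% in these data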;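 note: 0% = stimulated DMSO wells and 100% = 10 µM reference inhibitor 5653914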
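System: NF-kB luciferase reporter HEK-293 cells | Replication: Single test | Control set: DMSO vs reference inhibitor | Evaluation: % inhibition | Schedule: 1 h pretreatment, 16 h stimulation, 37 °C | Probe or stimulus: PMA with ionomycin | Compound dosing: One dose, 3 µM | Detection: Luciferase luminescence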
MT1-MMP txn act: MT1-MMP promoter transcription activation. HT1080 MT1-MMP promoter luciferase reporter, luminescence, overnight; stronger effect = higher value. activation factor at 10 µM. 86,000 compounds, 0.16% hits;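 active = activation factor of at least 2 for MT1-MMP transcription at 10 µM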
RORA act: RORA (human) activation. P35398. CHO-K1 Gal4-RORA LBD luciferase reporter, luminescence; percent increase over mock-subtracted basal signal. activation, % at 10 µM. 65,000 compounds, 1.5% hits. AID 560;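 active = activation above the mean of all tested compounds plus 3 SD, cut at about 49% in these data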;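 note: 0% = DMSO-treated RORA cells and 100% = added signal equal to DMSO minus mock-transfected cells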
Target sequence (P35398 whole entry, looked up, the tested form may be a part): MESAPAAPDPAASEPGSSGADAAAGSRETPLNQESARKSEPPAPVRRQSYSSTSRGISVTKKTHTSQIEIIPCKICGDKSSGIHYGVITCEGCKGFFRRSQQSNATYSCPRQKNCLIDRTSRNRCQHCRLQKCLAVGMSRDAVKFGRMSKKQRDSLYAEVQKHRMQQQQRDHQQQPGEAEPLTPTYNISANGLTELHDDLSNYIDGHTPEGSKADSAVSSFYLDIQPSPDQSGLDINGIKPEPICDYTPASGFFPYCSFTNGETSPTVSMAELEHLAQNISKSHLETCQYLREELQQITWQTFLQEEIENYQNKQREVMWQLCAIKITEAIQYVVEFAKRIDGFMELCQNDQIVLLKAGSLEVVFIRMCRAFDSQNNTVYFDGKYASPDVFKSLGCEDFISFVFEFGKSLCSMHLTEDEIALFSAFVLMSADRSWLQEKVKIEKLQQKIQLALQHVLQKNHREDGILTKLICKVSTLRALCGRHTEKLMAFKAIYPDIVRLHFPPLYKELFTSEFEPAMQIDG
Starred values were filed as active, the others as inactive; x = not tested or not shown.

SMILES | Jurkat viability | SF1 activator | HEK293 NFkB inh | MT1-MMP txn act | RORA act
Clc1ccc(Cn2ncc3c(NCc4ccco4)ncnc32)c(Cl)c1 | 81.8* | 61.5* | 18.4 | 1.1 | 45.9
Cc1cc(C)nc(Nc2nc3ccccc3[nH]2)n1 | -0.1 | 48.6 | -27.1 | 1.5 | 15.4
Cc1ccc(C)c(C(=O)CSc2nnnn2-c2cccnc2)c1 | -2.7 | -7.7 | 8.1 | 1.1 | 6.3
Cc1cc(N2CCCCC2)n2ncc(-c3ccc(Cl)cc3)c2n1 | -6.9 | 62.3* | -43.4 | 1.9 | 86.8*
CCn1cc(Br)c(C(=O)Nc2cccc(SC)c2)n1 | 0.5 | 50.3* | -2.9 | 1.6 | 48.1
CCOc1ccccc1N1Cc2ccccc2C1 | x | x | x | 1 | x
O=[n+]1c2c(n([O-])c3cc(F)ccc31)CCCC2 | -16.4 | 11.9 | 13.7 | 1 | 24.5
CCCCCNC(=O)C(C#N)c1nc2ccccc2nc1N1CCCC1 (centres undefined) | -2.1 | 6.9 | 5.5 | 1.2 | 7.1
COC(=O)c1ccc(-c2nc3ccccc3o2)cc1 | -6.0 | 45.9 | -20.6 | 1.6 | 2.4
O=Cc1cn(-c2ccccc2)nc1-c1ccc2c(c1)OCCO2 | x | x | x | 2* | x
O=C(c1nc2nc(-c3ccc(Cl)cc3)cc(C(F)(F)F)n2n1)N1CCOCC1 | 6.2 | -1.5 | -2.2 | 1 | -18.3
Cc1cc(-c2cc(N)n(-c3ccccc3)n2)c(C)n1C1CCCC1 | 1.5 | 42.7 | -4.4 | 2* | 9.5
CC1=NC(=O)C(N=Nc2cccc(O)c2)N1c1ccccc1 (centres undefined) | x | x | x | 2* | x
CCN1C(=S)SC(=O)C1=C1C=C(C)OC(C)=C1 | x | 19.4 | 9.1 | 1.3 | 12.9
C=CCn1c(Cc2cccs2)nnc1SCC(=O)c1ccc(F)cc1 | -2.0 | 21.6 | 17.0 | 1.2 | 20.2
O=C1N(CCCN2C(=O)C3(OCCO3)c3ccccc32)c2ccccc2C12OCCO2 | -1.9 | -14.9 | 7.5 | 1.1 | 53.2*
Cn1nc(-c2ccc(Cl)cc2)c2cc(C(=O)NCCCN3CCCC3)sc21 | 6.3 | 56.0* | 11.3 | 1.4 | 10.6
c1ccc2c(c1)[nH]c1c(N3CCCC3)ncnc12 | 33.1* | -4.5 | 23.4 | 0.9 | -32.7
O=C(c1ccc(-c2nnc(-c3ccccc3)o2)cc1)N1CCCCCC1 | 4.4 | 1.0 | -11.9 | 1.2 | 60.3*
C=CCn1c(C)cc(C(=O)CSc2nnc(Cc3ccccc3)o2)c1C | x | 13.4 | 2.4 | 1.2 | 3.2
Nc1ccc(-c2nc3ccccc3[nH]2)cc1 | 16.7 | 56.0* | -20.0 | 0.9 | 38.2
O=C(COc1ccc(S(=O)(=O)NC2CCCCC2)cc1)NC1CCCCC1 | x | x | x | 1.2 | x
CC1CCCN(c2ccc(C(=O)NCC3CCCO3)cn2)C1 (centres undefined) | -0.7 | 57.5* | -14.3 | 1.5 | 28.2
Cc1ccc(/C=N/Nc2nc(Cl)c(Cl)cc2Cl)s1 | x | x | x | 2* | x
O=C(Nc1ccon1)c1cc2c(s1)CCCCCC2 | -1.1 | 82.1* | -31.6 | 1.5 | 45.3
SMILES | Jurkat viability | SF1 activator | HEK293 NFkB inh | MT1-MMP txn act | RORA act
C=CCn1c(C)cc(C(=O)CSc2nnc(NCc3ccccc3)s2)c1C | 3.6 | 59.0* | 17.4 | 1.3 | 32.2
COC(=O)C(C)N1C(=O)S/C(=C\c2cc(C)n(-c3ccccn3)c2C)C1=O (centres undefined) | x | x | x | 1.5 | x
COC(=O)c1c(N)sc(C(C)=O)c1C | -2.5 | 5.8 | -3.0 | 1.1 | 7.2
N#C/C(=C\c1c(N2CCC(C(N)=O)CC2)nc2ccccn2c1=O)S(=O)(=O)c1ccccc1 | x | 5.3 | x | 1.1 | -4.0
O=C(NCCCn1ccnc1)NC(C(F)(F)F)C(F)(F)F | -4.1 | -3.1 | 14.2 | 0.9 | -2.7
O=C(Nc1ccc2c(c1)OCCO2)c1c(F)cccc1F | -1.0 | 56.0* | -33.1 | 0.8 | 47.2
O=C(Nc1nnc(C2CCCCC2)s1)c1cccs1 | -1.6 | 53.7* | -24.8 | 1.2 | 41.1
O=C(Nc1ccccc1)c1ccn[nH]1 | x | x | x | 1.3 | x
COc1ccc(C2CC(c3ccccc3)Nc3nc(NC(=O)c4ccco4)nn32)cc1 (centres undefined) | -4.2 | 3.5 | 10.2 | 1.1 | -21.6
COc1ccc(CN2CCN(c3cc(C)nc4c5c(C)cc(C)nc5nn34)CC2)cc1F | -4.3 | 7.0 | -2.6 | 1 | 26.4
COc1ccccc1-c1cc(C(=O)Nc2cccnc2)no1 | 72.5* | 13.8 | 22.8 | 0.7 | 19.5
Cc1ccc(CN2CCSc3ccc(C(=O)N4CCN(c5ncccn5)CC4)cc32)cc1 | -2.9 | 2.9 | 9.5 | 1.1 | -0.5
Nc1nc(SCc2ccccc2)ns1 | 4.0 | 55.0* | 5.0 | 1.4 | 23.8
O=C(CSc1nnnn1-c1ccc2c(c1)OCO2)NCc1cccs1 | -4.8 | 13.0 | 10.2 | 1 | 9.7
